Results from ChEMBL document CHEMBL4513216, “Probing the Open Global Health Chemical Diversity Library for Multistage-Active Starting Points for Next-Generation Antimalarials” (ACS Infect Dis, 2020).

assay: Toxicity liver stage against HepG2, at 10uM; format: cell-based; parameters: test concentration 10 uM, cell line HepG2-A16-CD81EGFP; conditions: human, HepG2-A16-CD81EGFP cells; read-out: INHIBITION
Method in brief: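 Uninfected HepG2-A16-CD81EGFP cells, 3 × 10^3 per well, 1536-well, plated on prespotted compound at 10 μM final, parasite-free screening media added to match infected plates; puromycin 10 μM positive, DMSO 0.5% negative; run in parallel with 48 h PbLuc assay at 37 °C, 5% CO2; viability by CellTiter-Glo luminescence, normalized to controls.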

Row | SMILES | cytotoxicity at 10 µM [%]
1 | N#Cc1c(Cl)nsc1NCCN1CCOCC1 | 9.64
2 | Cc1nnc(NCc2cccc(OCc3ccccn3)c2)c(C#N)c1C | 5.93
3 | Cc1ccc(-c2cn3c(n2)CO[C@@H](CNCc2cccnc2)C3)cc1 | -105
4 | Cn1cncc1-c1nnc([C@H]2CCN(Cc3cccnc3)C2)o1 | -4.39
5 | O=C(NCc1cccs1)NCC(O)(c1cccs1)C1CC1 (configuration not stated) | 1.66
6 | O=C(Cn1cccn1)N1CCC(Oc2ccc(C(F)(F)F)cn2)CC1 | 8.77
7 | CNCc1cnc(Nc2ccccc2)nc1 | 1.38
8 | O=C([C@H]1CCCO1)N1CCc2ncnc(C3CC3)c2CC1 | 4.79
9 | NC(=O)c1ccc(NC(=O)Cn2cc(I)cn2)cc1 | 8.49
10 | COc1cccc(C2SCC(=O)Nc3n[nH]cc32)c1OC(C)C (configuration not stated) | 5.09
11 | Cc1cc(O)c(OCC(=O)Nc2nc3c(s2)CCCC3)cn1 | 12.8
12 | O=C(Cn1ccc2ccc(Cl)cc21)/N=c1\[nH]nc(C2CCCO2)s1 (configuration not stated) | 10.8
13 | Cc1oc(-c2nc(C#N)c(NC(C)(C)C)o2)cc1S(=O)(=O)N1CCCC1 | -0.699
14 | COc1ccc(CNC(=O)c2nn(C)c3c2CS(=O)(=O)CC3)cc1 | 8.52
15 | CCn1ccc(C(=O)Nc2ccc3c(c2)C(C)(C)C(=O)N3C)n1 | 12.2
16 | Cc1ccc2nc(C)cc(NCCNS(=O)(=O)c3cccnc3)c2c1 | 13.5
17 | Cc1cc(N2CCC(Cc3cccnc3)CC2)ncn1 | 1.96
18 | Fc1cccc(OC2CCN(Cc3ncc[nH]3)CC2)c1 | -31.2
19 | COCCNC(=O)C1(Cc2ccccc2-c2ccncc2)CCOCC1 | -26.3
20 | CC(=O)N1CCCC(c2ccc(C(N)=O)cn2)C1 (configuration not stated) | 5.07
21 | O=C(NC1CCCc2nc(N3CCCCC3)ncc21)C1CCCC1 (configuration not stated) | -2.05
22 | O=C(c1cccs1)N1CCCC(c2cc(C(F)F)n3ncnc3n2)C1 (configuration not stated) | -23.4
23 | O=C(C1CCCCC1)N1CCC(n2nc(-c3ccco3)ccc2=O)CC1 | -16.6

Row | SMILES | cytotoxicity at 10 µM [%]
24 | Cc1cncc(C2CCCN(C(=O)c3cnco3)C2)n1 (configuration not stated) | -6.94
25 | COCC(=O)N1CCCC1c1nccnc1Nc1nc(C)cs1 (configuration not stated) | -3.36
26 | Cc1cncc(C2CCCN(CC3CCC3)C2)n1 (configuration not stated) | -7.41
27 | Cc1cc(OCC(N)=O)ccc1NC(=O)C(C)Cc1ccccc1F (configuration not stated) | -0.0944
28 | COc1cccc(Cn2[nH]c(C)c3c(NC(=O)C(C)OC)nnc2-3)c1 (configuration not stated) | -2.03
29 | Cc1cnc(NS(=O)(=O)c2cccc(C#N)c2)s1 | 15
30 | CCCN(C(=O)CN1CCN(CCO)CC1)C1=CCCCC1 | 6.45
31 | COc1c(C2CCCN2c2ncnc3sccc23)c(C)nn1C (configuration not stated) | 21.5
32 | COc1c(C2CCCN2Cc2nnc(C3CC3)o2)c(C)nn1C (configuration not stated) | -9.29
33 | Cc1cccc(S(=O)(=O)NC2CCN(CC(F)(F)F)C2)c1 (configuration not stated) | 0.741
34 | O=C(NCC1CCOC1)c1cc(-c2cccc(Cl)c2)[nH]n1 (configuration not stated) | -1.74
35 | Cc1ccn(C)c(=O)c1NC(=O)N(C)Cc1cccc(OC(C)C)c1 | 2.29
36 | Cc1nc(-c2ccc(S(=O)(=O)N3CCSC3)cc2)co1 | 17.2
37 | CCNC(=O)CS(=O)(=O)NC1CCC(C)CC1 (configuration not stated) | -4.57
38 | COCc1nc2cc3c(cc2c(=O)o1)OCCCO3 | 1.19
39 | CNS(=O)(=O)CC(=O)N1CCCc2cc(C(C)C)ccc21 | 11.8
40 | CN(C1CCN(C(=O)NCCc2ccc(F)cc2F)CC1)S(C)(=O)=O | 12.3
41 | CCNC(=O)NCCc1csc(N2CCCC2)n1 | -4.63
42 | Cc1csc(CNC(=O)NCC(O)c2ccc(F)c(F)c2)n1 (configuration not stated) | 2.51
43 | CCC(C)C(=O)NCc1cccc(OCCN(C)C2CCOCC2)c1 (configuration not stated) | -0.114
44 | CSCCNC(=O)c1cc(Br)cn1C(C)C | -1.16
45 | CC(C)C1CN(C(=O)c2ccc3nccnc3c2)CCS1 (configuration not stated) | 5.02
46 | N#Cc1ncn(CCC(=O)Nc2cccc(Cl)c2)n1 | -152

Row | SMILES | cytotoxicity at 10 µM [%]
47 | CCn1cnnc1C1CCN(C(=O)c2cccc(N(C)C)c2)CC1 | 1.54
48 | Cn1cc(S(=O)(=O)N2CCCC2Cn2ccnc2)cc1C(N)=O (configuration not stated) | 2.8
49 | Cc1cc(NC(=O)C(C)Nc2cccc(COCc3ccco3)c2)on1 (configuration not stated) | -2.41
50 | COc1cc2c(cc1OC)S(=O)(=O)N(Cc1cc(C)on1)C2=O | 11.3
51 | Cn1cc(CNC2CCOCC2)c(-c2cc3ccccc3o2)n1 | -45.1
52 | Cc1ccc(C(=O)N(C)C)cc1NC(=O)COCC1CC1 | 2.95
53 | Cn1c2ncccc2c(=O)n1CC(=O)NCCc1c(F)cccc1F | -5.33
54 | Cc1cccc(NC(=O)N2CCN(Cc3nnc(C(C)C)o3)CC2)c1 | -1.02
55 | CCCN1CCC(Nc2nc(C)ns2)CC1 | -8.92
56 | Cc1ccc(CNc2ccccc2SCCC(N)=O)s1 | 10.6
57 | CC(C)n1cnnc1C1CCCN(S(=O)(=O)CCCF)C1 (configuration not stated) | 7.39
58 | CO[C@H]1CN(C(=O)OC(C)(C)C)CC1NCc1ccn(C)c1 (some centres not stated) | -45.9
59 | Cc1oc(-c2ccsc2)nc1CNC(C)Cn1cccn1 (configuration not stated) | -9.81
60 | CC(=O)Nc1cccc(Cn2nc(C)nc2C)c1 | -3.19
61 | CC(NC(=O)Cn1cccnc1=O)c1ccc(OC(F)(F)F)cc1 (configuration not stated) | 1.66
62 | Cc1ccc(C(=O)NCCNC(=O)N(C)C(C)c2ccccn2)cc1 (configuration not stated) | 7.97
63 | CC(C)(C)OC(=O)CNC(=O)CCc1nnc(-c2ccsc2)o1 | -10.2
64 | COc1cccc(CN(C)C(=O)CCC(=O)c2ccc(Cl)cc2)c1OC | -1.1
65 | O=c1[nH][nH]cc1-c1ccnc(NCCCN2CCOCC2)n1 | 3.27
66 | CC[C@H](C)Nc1nccc(-c2cnc3sc(C)cn3c2=O)n1 | -6.02
67 | Cc1nc(C(=O)N2CCN(S(C)(=O)=O)[C@@H]3CS(=O)(=O)C[C@@H]32)cs1 | -9.19
68 | CC[C@H](N)C(=O)Nc1nn(CC(F)(F)F)c2cc(OC(C)C)ccc12 | -2.8
69 | O=C(NCCc1noc(C2CCCO2)n1)c1cn2ccsc2n1 (configuration not stated) | -4.4

Row | SMILES | cytotoxicity at 10 µM [%]
70 | Cc1nc[nH]c1-c1nccn1CCN1CCCOC1=O | -2.32
71 | CCCN1CCN(Cc2cccc(OC(C)C)c2)[C@H]2CS(=O)(=O)C[C@H]21 | 4.77
72 | Cc1ccc([C@@H]2CN(C(=O)c3ccccc3C)C[C@H]2N(C)C)cc1 | -8.29
73 | Cc1n[nH]c(C)c1-c1c(C#N)c(N)nc2c1CCc1[nH]ccc1-2 | 2.83
74 | CN1[C@@H](c2ccccc2)[C@@H](C(=O)NCc2ccncc2)C[C@@]1(C)C(=O)O | -40.6
75 | OCc1csc(N2CCCC(COc3cccc(F)c3)C2)n1 (configuration not stated) | -0.176
76 | COc1ncc(CN2CCC3(CCNC(=O)CC3)CC2)cn1 | -144
77 | Cc1cccc(CN2CCCC3(CCN(C4CCSCC4)C3)C2=O)c1 (configuration not stated) | 2.55
78 | CN(Cc1ccccc1)C1(C(=O)NC(C)(C)CO)Cc2ccccc2C1 | 0.603
79 | CCCSCC(=O)N1CCN(c2ccc(OC)cc2)CC1C (configuration not stated) | -166
80 | O=C(c1cc[nH]n1)N1CCc2ncnc(NCc3ccccn3)c2CC1 | -10.5
81 | CCOCCN1C[C@H](c2cccc(OC)c2)[C@@H](N)C1 | -0.786
82 | CCN(CC)C1COc2ccc(Br)cc2C1=O (configuration not stated) | -7.16
83 | CCn1cc(CNCc2ccc(C(=O)OC)cc2)c(C)n1 | -3.78
84 | Cc1cnn(C2CCCN(C(=O)c3ccc4c(c3)CCC4)C2)c1 (configuration not stated) | -4.81
85 | Cc1nc(C)n(CC2CCCN2Cc2cccc3c2OCCO3)n1 (configuration not stated) | -3.33
86 | OCCn1cc(CN2CCN(CCOc3ccc(F)cc3)CC2)cn1 | -11.1
87 | c1cnc(-c2nc(CN3CCCN(Cc4cccs4)CC3)cs2)nc1 | -7.66
88 | CCOc1cc(C)nc(N2CCN(C(=O)c3cc[nH]n3)CC2)n1 | -8.21
89 | CC1CN(C(=O)c2cccc(OCc3cscn3)c2)CCO1 (configuration not stated) | -9.86
90 | OC(COCc1ccccc1)CN1CC(n2cccn2)C1 (configuration not stated) | 1.95
91 | Cc1cc(C)c(CNC(=O)Cc2ccc3c(c2)CCCC3)c(=O)[nH]1 | -7.39
92 | Cn1ncc2c(=O)[nH]c(CN3CCc4ccccc4C3)nc21 | -2.72

Row | SMILES | cytotoxicity at 10 µM [%]
93 | CNS(=O)(=O)CCCN1CCCC1c1noc(C)n1 (configuration not stated) | -4.38
94 | COC(=O)CC(NC(=O)c1ccccc1OC)c1cccs1 (configuration not stated) | 0.35
95 | Cc1nc(C2CCCN(C(=O)c3cccc4c3OCO4)C2)sc1C (configuration not stated) | -8.72
96 | CCN(Cc1ccccc1Cl)Cn1nc(C)c2c(C)onc2c1=O | -2.34
97 | O=C(Cc1cccc(F)c1)NCCNCc1ccc2c(c1)CCO2 | -12.5
98 | c1ncn(CC2CCCCN2Cc2csc(C3CCCC3)n2)n1 (configuration not stated) | -6.44
99 | COc1c(C2CCCN2Cc2c(C)noc2C)c(C)nn1C (configuration not stated) | 5.73
100 | COc1ccc(CCN2CCCC(Cn3nc(C)nc3C)C2)cc1 (configuration not stated) | -3.34
101 | c1ccc(Cn2cc(CNC3CCc4ncnn4C3)cn2)cc1 (configuration not stated) | -1.61
102 | CN(Cc1ccco1)Cc1cncc2c1CCN(S(C)(=O)=O)C2 | 2.11
103 | c1cnc(NCc2nnn3c2CN(Cc2ccsc2)CCC3)nc1 | 10.8
104 | Cn1ccnc1CN1CCN2C[C@H](Oc3ccccc3)C[C@H]2C1 | 7.14
105 | CN(C)C(=O)COCC1CN(Cc2ccco2)Cc2ncn(C)c21 (configuration not stated) | -7.86
106 | Cc1ccc(C(=O)N2CCC3(CC2)CC(N2CCCC2)C3)cc1 | -0.77
107 | CN1CCN(C2COC3(CCN(c4ccc(C#N)cc4)CC3)C2)CC1 (configuration not stated) | 8.95
108 | Fc1ccc(CN2CCc3ncnc(C4CC4)c3CC2)cc1 | -147
109 | Cc1noc([C@H]2C[C@@H]3CCN(c4nnc(C)s4)C[C@H]3O2)n1 | 3.55
110 | OCC1N(Cc2ccc(F)cc2)C2CCC1(O)CC2 (configuration not stated) | 8.05
111 | Cc1ccc(N(Cc2ccco2)C(=O)Cc2cc(=O)n(C)[nH]2)cc1 | -152
112 | Cc1nc[nH]c1CN1C[C@H]2CC[C@@H](C1)N(C(=O)CCc1cnn(C)c1)C2 | -14.1
